Results published in ChEMBL document CHEMBL1138087, “Synthesis and evaluation of N-aryl pyrrolidinones as novel anti-HIV-1 agents. Part 1” (Bioorg Med Chem Lett, 2006).

What was measured:
[1] = test system: Human immunodeficiency virus 1; experiment: Antiviral activity against wild type HIV1 virus; assay type: functional, organism-based
Procedure, shortened: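 HEK 293T cells grown in DMEM with 10% FBS and Pen/Strep/Glutamine. Seeded at 700 cells/well, cultured 24 h at 37 °C under 5% CO₂. Serially diluted compound in DMSO added, then 1 h at 37 °C. HIV reporter virus added at MOI about 1.0, cells cultured a further 48 h at 37 °C. Luciferase read-out with Bright-Glo reagent.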

[2] = test system: HEK293; experiment: Cytotoxicity against HEK293T cells; assay type: functional; conditions: Homo sapiens
Procedure, shortened: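 293T cells seeded at 700 cells/well and cultured 24 h at 37 °C under 5% CO₂. Serially diluted compound in DMSO added to uninfected cells, then a further 48 h at 37 °C. Viability read by fluorescence after Alamar Blue (diluted 1:1 in DMEM) and 4 h at room temperature.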

[3] = test system: Human immunodeficiency virus 1; experiment: Selectivity for wild type HIV1 virus over HIV1 L100I mutant; assay type: functional
[4] = test system: Human immunodeficiency virus 1; experiment: Antiviral activity against HIV1 Y181C mutant; assay type: functional, organism-based
Procedure, shortened: (§1)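 HEK 293T cells grown in DMEM with 10% FBS and Pen/Strep/Glutamine. Cells seeded at 700 cells/well and cultured 24 h at 37 °C under 5% CO₂. Compounds serially diluted in DMSO were added and incubated 1 h at 37 °C. Cells were then infected with HIV reporter virus at MOI ~1.0 and cultured a further 48 h at 37 °C. Read-out was luciferase activity (Bright-Glo).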

[5] = test system: Human immunodeficiency virus 1; experiment: Antiviral activity against HIV1 K103N mutant; assay type: functional, organism-based; procedure, shortened: as §1
[6] = test system: Human immunodeficiency virus 1; experiment: Antiviral activity against HIV1 K103N/L100I mutant; assay type: functional, organism-based; procedure, shortened: as §1
[7] = test system: Human immunodeficiency virus 1; experiment: Selectivity for wild type HIV1 virus over HIV1 Y181C mutant; assay type: functional
[8] = test system: Human immunodeficiency virus 1; experiment: Antiviral activity against HIV1 L100I mutant; assay type: functional, organism-based; procedure, shortened: as §1
[9] = test system: Human immunodeficiency virus 1; experiment: Selectivity for wild type HIV1 virus over HIV1 K103N/L100I mutant; assay type: functional
[10] = test system: Human immunodeficiency virus 1; experiment: Selectivity for wild type HIV1 virus over HIV1 K103N mutant; assay type: functional

SMILES	EC50 [1] [µM]	CC50 [2] [µM]	also measured
COc1ccc([C@H]2CC(=O)N(c3cccc([S+](C)[O-])c3)C2)cc1OC1CCCC1 (stereo partly specified)	> 10	> 10	
COc1cccc(C(=O)C(=O)Nc2cccc(N3C[C@@H](c4ccc(OC)c(OC5CCCC5)c4)CC3=O)c2)c1	0.502	> 10	
COc1ccc([C@H]2CC(=O)N(c3ccc(C)c(N)c3)C2)cc1OC1CCCC1	0.196	> 10	
COc1ccc(OC)c(S(=O)(=O)Nc2cccc(N3C[C@@H](c4ccc(OC)c(OC5CCCC5)c4)CC3=O)c2)c1	0.104	7.59	
COc1ccc([C@H]2CC(=O)N(c3ccccc3C#N)C2)cc1OC1CCCC1	> 10	> 10	
COc1cccc(S(=O)(=O)Nc2cccc(N3C[C@@H](c4ccc(OC)c(OC5CCCC5)c4)CC3=O)c2)c1	0.025	> 10	Selectivity ratio [3]: 1.3; EC50 [4]: 0.99 µM; EC50 [5]: 0.656 µM; EC50 [6]: 0.076 µM; Selectivity ratio [7]: 40; EC50 [8]: 0.033 µM; Selectivity ratio [9]: 3; Selectivity ratio [10]: 26
COc1ccc([C@H]2CC(=O)N(c3cccc(NS(=O)(=O)c4cccc(C)c4)c3)C2)cc1OC1CCCC1	0.046	> 10	Selectivity ratio [3]: 0.3; EC50 [4]: 0.284 µM; EC50 [5]: 0.158 µM; EC50 [6]: 0.019 µM; Selectivity ratio [7]: 6.2; EC50 [8]: 0.014 µM; Selectivity ratio [9]: 0.41; Selectivity ratio [10]: 3.4
COc1ccc([C@H]2CC(=O)N(c3cccc(N)c3C)C2)cc1OC1CCCC1	> 10	> 10	
COc1ccc([C@H]2CC(=O)N(c3cccc(NS(=O)(=O)c4cccc(Br)c4)c3)C2)cc1OC1CCCC1	0.071	> 10	Selectivity ratio [3]: 0.74; EC50 [4]: 2.26 µM; EC50 [5]: 0.923 µM; EC50 [6]: 0.083 µM; Selectivity ratio [7]: 32; EC50 [8]: 0.053 µM; Selectivity ratio [9]: 1.1; Selectivity ratio [10]: 13
COc1ccc([C@H]2CC(=O)N(c3ccccc3C(F)(F)F)C2)cc1OC1CCCC1	> 10	> 10	
COc1ccc([C@H]2CC(=O)N(c3cccc(NCc4ccoc4)c3)C2)cc1OC1CCCC1	1.96	> 10	
COc1ccc([C@H]2CC(=O)N(C(=O)c3ccccc3)C2)cc1OC1CCCC1	> 10	> 10	
COc1ccc([C@H]2CC(=O)N(c3cccc(S(C)(=O)=O)c3)C2)cc1OC1CCCC1	> 10	> 10	
COc1ccc([C@H]2CC(=O)N(c3ccccn3)C2)cc1OC1CCCC1	2.63	> 10	
COc1ccc([C@H]2CC(=O)N(c3cccc(NS(=O)(=O)c4cc(Br)c(Cl)s4)c3)C2)cc1OC1CCCC1	0.046	> 10	Selectivity ratio [3]: 0.84; EC50 [4]: 0.753 µM; EC50 [5]: 0.542 µM; EC50 [6]: 0.095 µM; Selectivity ratio [7]: 16; EC50 [8]: 0.039 µM; Selectivity ratio [9]: 2; Selectivity ratio [10]: 12
COc1ccc([C@H]2CC(=O)N(c3ccc(C#N)cc3)C2)cc1OC1CCCC1	0.66	> 10	
COc1ccc([C@H]2CC(=O)N(c3cccc(NS(=O)(=O)c4ccccc4F)c3)C2)cc1OC1CCCC1	0.064	> 10	Selectivity ratio [3]: 0.53; EC50 [4]: 1.5 µM; EC50 [5]: 0.269 µM; EC50 [6]: 0.041 µM; Selectivity ratio [7]: 21; EC50 [8]: 0.034 µM; Selectivity ratio [9]: 0.64; Selectivity ratio [10]: 4.2
COc1ccc([C@H]2CC(=O)N(c3cccc(C#N)c3)C2)cc1OC1CCCC1	0.52	> 10	
COc1ccc([C@H]2CC(=O)N(c3cc(N)cc(N)c3)C2)cc1OC1CCCC1	> 10	> 10	
Cc1ccnc2c1NC(=O)c1cccnc1N2C1CC1 [NEVIRAPINE]	0.05	> 10	Selectivity ratio [3]: 3.2; EC50 [4]: > 10 µM; EC50 [5]: 5.05 µM; EC50 [6]: 4.39 µM; Selectivity ratio [7]: > 200; EC50 [8]: 0.164 µM; Selectivity ratio [9]: 88; Selectivity ratio [10]: 101
COc1ccc([C@H]2CC(=O)N(c3cccnc3)C2)cc1OC1CCCC1	2.37	> 10	
COc1ccc([C@H]2CC(=O)N(c3cccc(NS(=O)(=O)c4ccccc4Br)c3)C2)cc1OC1CCCC1	0.042	> 10	Selectivity ratio [3]: 0.38; EC50 [4]: 0.794 µM; EC50 [5]: 0.292 µM; EC50 [6]: 0.022 µM; Selectivity ratio [7]: 19; EC50 [8]: 0.016 µM; Selectivity ratio [9]: 0.52; Selectivity ratio [10]: 6.9
COc1ccc([C@H]2CC(=O)N(c3cccc(NS(=O)(=O)c4c(Br)nn(C)c4Cl)c3)C2)cc1OC1CCCC1	0.053	> 10	
COc1ccc([C@H]2CC(=O)N(c3cc(N)cc(F)c3)C2)cc1OC1CCCC1	0.08	> 10	
COc1ccc([C@H]2CC(=O)N(Cc3cccc([N+](=O)[O-])c3)C2)cc1OC1CCCC1	> 10	> 10	
COc1ccc([C@H]2CC(=O)N(c3ccccc3C)C2)cc1OC1CCCC1	> 10	> 10	
COc1ccc([C@H]2CC(=O)N(c3cccc(C)c3)C2)cc1OC1CCCC1	0.419	> 10	

SMILES	EC50 [1] [µM]	CC50 [2] [µM]	also measured
COc1ccc([C@H]2CC(=O)N(c3ccc(N)cc3)C2)cc1OC1CCCC1	1.86	> 10	
COc1ccc([C@H]2CC(=O)N(Cc3cccc(N)c3)C2)cc1OC1CCCC1	> 10	> 10	
COc1ccc([C@H]2CC(=O)N(c3cccc(NS(=O)(=O)c4cccc(OC(F)(F)F)c4)c3)C2)cc1OC1CCCC1	0.8	> 10	
COc1ccc([C@H]2CC(=O)N(c3ccc(S(C)(=O)=O)cc3)C2)cc1OC1CCCC1	0.18	> 10	
COc1ccc([C@H]2CC(=O)N(c3ccc(C(F)(F)F)cc3)C2)cc1OC1CCCC1	3.62	> 10	
COc1ccc([C@H]2CC(=O)N(Cc3cccc(C#N)c3)C2)cc1OC1CCCC1	> 10	> 10	
COc1ccc([C@H]2CC(=O)N(c3cccc(NC(=O)C(C)=O)c3)C2)cc1OC1CCCC1	5.79	> 10	
O=C1Nc2ccc(Cl)cc2[C@@](C#CC2CC2)(C(F)(F)F)O1 [EFAVIRENZ]			EC50 [4]: 0.001 µM; EC50 [5]: 0.032 µM; EC50 [6]: 2.53 µM; EC50 [8]: 0.01 µM
COc1ccc([C@H]2CC(=O)N(c3cccc(NS(=O)(=O)c4ccc(F)cc4)c3)C2)cc1OC1CCCC1	0.102	> 10	
COc1ccc([C@H]2CC(=O)N(c3ccccc3)C2)cc1OC1CCCC1	2.28	> 10	
COc1ccc([C@H]2CC(=O)N(c3cccc(NS(=O)(=O)c4cc(C)ccc4OC)c3)C2)cc1OC1CCCC1	0.033	> 10	Selectivity ratio [3]: 0.7; EC50 [4]: 0.507 µM; EC50 [5]: 0.172 µM; Selectivity ratio [7]: 15; EC50 [8]: 0.023 µM; Selectivity ratio [9]: 1; Selectivity ratio [10]: 5.2
COc1ccc([C@H]2CC(=O)N(c3cccc(N(C)C)c3)C2)cc1OC1CCCC1	4.71	> 10	
COc1ccc([C@H]2CC(=O)N(c3cccc(O)c3)C2)cc1OC1CCCC1	1.78	> 10	
COc1ccc([C@H]2CC(=O)N(c3cccc(NC(=O)C(=O)c4cccc(N(C)C)c4)c3)C2)cc1OC1CCCC1	0.124	> 10	
COc1ccc([C@H]2CC(=O)N(c3cccc(NC(=O)C(=O)c4cccs4)c3)C2)cc1OC1CCCC1	0.502	> 10	
COc1ccc([C@H]2CC(=O)N(c3cccc(NCCCc4ccccc4)c3)C2)cc1OC1CCCC1	7.9	> 10	
COc1ccc(S(=O)(=O)Nc2cccc(N3C[C@@H](c4ccc(OC)c(OC5CCCC5)c4)CC3=O)c2)cc1	0.256	> 10	
COc1ccc([C@H]2CC(=O)N(c3cccc(NCC4CCOC4)c3)C2)cc1OC1CCCC1 (stereo partly specified)	1.02	> 10	
COc1ccc([C@H]2CC(=O)N(C(C)=O)C2)cc1OC1CCCC1	> 10	> 10	
COc1ccc([C@H]2CC(=O)N(c3cccc(C(F)(F)F)c3)C2)cc1OC1CCCC1	2.95	> 10	
COc1ccc([C@H]2CC(=O)N(c3ccccc3N)C2)cc1OC1CCCC1	> 10	> 10	
COc1ccc([C@H]2CC(=O)N(c3ccc(C)cc3)C2)cc1OC1CCCC1	3.26	> 10	
CCCCNc1cccc(N2C[C@@H](c3ccc(OC)c(OC4CCCC4)c3)CC2=O)c1	6.96	> 10	
COc1ccc([C@H]2CC(=O)N(c3ccc([S+](C)[O-])cc3)C2)cc1OC1CCCC1 (stereo partly specified)	0.04	7.51	
COc1ccc([C@H]2CC(=O)N(c3ccncc3)C2)cc1OC1CCCC1	0.11	> 10	
COc1ccc([C@@H]2CNC(=O)C2)cc1OC1CCCC1 [(-)-ROLIPRAM]	> 10	> 10	
